MPTP inh: inhibitors of mitochondrial permeability transition pore | isolated mouse mitochondria, Ca2+ swelling absorbance, 30 min | inhibition, % at 10 µM | actives 1.4% (n = 360,000) | AID 602449;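 active means inhibition of 50% or more, scaled per plate between neutral and stimulator controls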
697 NFkB inh: lowers PMA/ionomycin-induced NF-kB signal in 697 B cells | AID 435022 | inhibition, % at 4 µM | actives 0.33% (n = 330,000) | 697 B-cell NF-kB luciferase reporter, 16 h; in the data active means inhibition above about 35%
aDG glyco act: increases alpha dystroglycan glycosylation. Pro5-aDG cells, alpha-DG glycosylation AlphaScreen (IIH6); 0% Pro5, 100% B10-LARGE cell signal. activation, % at 10 µM. actives 0.22% (n = 360,000);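 active means activation of at least 8% versus controls, or a plate z-score of at least 8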;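 further: Pro5 are CHO cells carrying HIG-tagged alpha-DG that lacks glycosylation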
NR2E3 ag-1: activates human photoreceptor nuclear receptor NR2E3. Q9Y5X4. GST-NR2E3/biotin-RetCOR TR-FRET, 1536-well. inhibition of corepressor binding, % at 4.78 µM. actives 0.12% (n = 320,000). AID 2300;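 active means percent inhibition above the cutoff of mean plus 3 SD of all tested compounds, set per screening campaign, cut at about 20% in these data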
Target sequence (Q9Y5X4 whole entry, looked up): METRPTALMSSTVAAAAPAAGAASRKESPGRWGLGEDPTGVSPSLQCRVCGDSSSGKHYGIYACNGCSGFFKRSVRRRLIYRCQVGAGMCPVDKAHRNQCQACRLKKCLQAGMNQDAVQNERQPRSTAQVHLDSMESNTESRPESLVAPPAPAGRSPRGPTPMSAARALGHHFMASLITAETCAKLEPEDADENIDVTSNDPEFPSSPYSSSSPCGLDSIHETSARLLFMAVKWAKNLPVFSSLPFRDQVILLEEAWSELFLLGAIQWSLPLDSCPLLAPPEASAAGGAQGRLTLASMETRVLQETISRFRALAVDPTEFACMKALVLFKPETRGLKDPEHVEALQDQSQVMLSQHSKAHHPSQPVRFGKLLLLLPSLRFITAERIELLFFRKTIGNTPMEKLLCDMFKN
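Material: NR2E3–RetCOR corepressor complex | Quantity: 1.35 nM GST-tagged NR2E3 final | Schedule: 5 h at 4 °C | Replication: Singlicate compound wells | Reagent: RetCOR corepressor, biotinylated, 7 nM | Controls: Biotin wells as high control, 0.6% DMSO wells as low control | Signal: TR-FRET, Eu(K)-anti-GST donor, streptavidin-D2 acceptor, ex 340, em 617/671 nm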
Jurkat NFkB inh: lowers PMA/ionomycin-induced NF-kB signal in Jurkat cells | PMA/ionomycin-induced NF-kB luciferase reporter, luminescence | inhibition, % at 4 µM | actives 0.53% (n = 330,000); in the data active means inhibition above about 50%
NR2E3 ag-2: agonists of human NR2E3 nuclear receptor. inhibition of corepressor binding, % at 3.98 µM. actives 0.35% (n = 360,000). CHO-S Gal4-NCOR/VP16-NR2E3 two-hybrid, luciferase. Q9Y5X4. AID 602229;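 active means inhibition above the mean of all tested compounds plus 3 SD, cut at about 70% in these data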;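 further: higher means lower luciferase signal from less NR2E3 corepressor binding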
aDG conf: confirmation of alpha dystroglycan glycosylation activators; shares compounds with aDG glyco act; activation, % at 10 µM (by protocol); actives 17% (n = 600); Pro5-aDG cells, alpha-DG glycosylation, IIH6 AlphaLISA; scaled to LARGE-overexpressing B10 cells as 100%;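 active means activation of at least 7% in one or more replicates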;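 further: cells exposed to compound for two days before detection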
Large screens that a line does not name were inactive (follow-up assays come after a bar, where shown). Compounds with a hit are over-represented: about 2.4% of the library has one in this group of screens.

CCCCN(C)CCNC(=O)c1cc(-c2cccnc2)nc2ccc(S(=O)(=O)N3CCC(C)CC3)cc12	aDG glyco act 5.4 | aDG conf 4.2
CC(C)Oc1cc(F)ccc1-c1cc(C(=O)Nc2ccc(C(C)C)cc2)[nH]n1	aDG glyco act 11.7 (no result: 697 NFkB inh, NR2E3 ag-1, Jurkat NFkB inh) | aDG conf inactive
CCn1cc(CN(C)S(=O)(=O)c2cccc([N+](=O)[O-])c2)cn1	none
CC1=CC(C)(C)n2c(O)c(N=NC(N)=S)c3cccc1c32	none
O=C(N[C@@H]1CCC(=O)N(CC[C@H](Sc2ccc(Br)cc2)c2ccccc2)CC1)OCc1ccccc1	aDG glyco act 9.1 | aDG conf inactive
COc1cc(NC(=O)Nc2cccc(Cl)c2)c(C(=O)O)cc1OC	none
CCOC(=O)Cc1csc(N/N=C/c2ccc(Cl)cc2)n1	none
CCCCn1c(/N=C/c2ccc(N(C)C)cc2)nc2ccccc21	aDG glyco act 4.9 | aDG conf inactive
COC(=O)c1cccc(NC(=O)Nc2ccccc2OC)c1	none
Cc1cc(-c2nn(-c3ccccc3)cc2/C=C2\SC(N)=NC2=O)ccc1OC(C)C	aDG glyco act 6.0 | aDG conf inactive
COc1ccccc1N1CCN(CCCNC(=O)Nc2ccccc2C)CC1	none
O=C(COc1ccc(-c2ccccc2)cc1)NNC(=O)Nc1ccccc1	aDG glyco act 16.8 | aDG conf inactive
CCc1ccc(C(CNC(=O)c2ccc3c(=O)n(-c4ccccc4F)c(=S)[nH]c3c2)N(C)C)cc1 (stereo unspecified)	aDG glyco act 10 | aDG conf 6.9
C[C@H](CO)N1C[C@H](C)[C@@H](CN(C)C(=O)Nc2ccc3c(c2)OCO3)Oc2ccc(NS(=O)(=O)c3cn(C)cn3)cc2C1=O	aDG glyco act 6.4 (no result: NR2E3 ag-1) | aDG conf inactive
O=C(Nc1ccc(OC(F)(F)F)cc1)c1ccc2nccnc2c1	aDG glyco act 5.5 | aDG conf inactive
CCc1ccccc1NC(=O)c1ccc([N+](=O)[O-])s1	aDG glyco act 13 | aDG conf inactive
CNC(=O)c1c(I)c(C(=O)NCC(=O)Nc2c(I)c(C(=O)O)c(I)c(C(=O)NCCO)c2I)c(I)c(N(C)C(C)=O)c1I	none
COC(=O)[C@]12CCCCC=C1N(Cc1ccccc1)C(=O)[C@H](CC(=O)N1CCOCC1)C2	none (no result: 697 NFkB inh, NR2E3 ag-1, Jurkat NFkB inh)
Cc1ccc(CCNC(=O)c2nnc(CS(=O)(=O)c3ccccc3)o2)cc1	none
CCCCOc1ccc(-c2cc(C(F)(F)F)c(C#N)c(SCC(=O)O)n2)cc1	none
O=C(NCCN1CCOCC1)c1ccc(Cl)c(S(=O)(=O)N2CCCCCC2)c1	aDG glyco act 4.7 | aDG conf inactive
COC(=O)c1ccc2nc(NC(=O)C(C)C)sc2c1	none
Cc1ccc(NP(=O)(Nc2ccc(C)cc2)Nc2ccc(C)cc2)cc1	none
Cc1nc2cc(NC(=O)c3ccc([N+](=O)[O-])s3)ccc2s1	aDG glyco act 11 | aDG conf 5.1
Cc1ccc(CS(=O)Cc2ccc(C(=O)NCc3cccs3)o2)cc1 (stereo unspecified)	aDG glyco act 6.1 | aDG conf inactive
Cc1cc(C)cc(SCc2noc(C(=O)NCCN(C)C)c2C(=O)NCCN(C)C)c1	aDG glyco act 7.2 | aDG conf inactive
Fc1ccccc1C1c2cccn2CCN1C(=S)Nc1cccc(Br)c1 (stereo unspecified)	none
Cc1cccnc1CCNC(=O)CCc1nnc(CCc2ccccc2)o1	aDG glyco act 3.3 | aDG conf inactive
COc1cc(Cl)c(C)cc1NC(=O)c1ccccc1-n1cnnn1	none (no result: NR2E3 ag-1)
O=C(CN1CCN(S(=O)(=O)c2ccc(F)cc2)CC1)Nc1ccc(Cl)c(C(F)(F)F)c1	aDG glyco act 5.4 | aDG conf inactive
CCN1CCN(c2ccc(NC(=O)c3cccc(OCc4ccccc4)c3)cc2)CC1	none
CCCCC(=O)Nc1ccc(NC(=O)c2ccc([N+](=O)[O-])cc2Cl)cc1OC	aDG glyco act 11.6 | aDG conf inactive
CCOc1ccc(NC(=S)/C(=C(\[O-])c2ccc(C)c([N+](=O)[O-])c2)[n+]2ccccc2)cc1	none
COc1ccc(Cl)cc1C(=O)Nc1ccc(NC(=O)c2ccco2)cc1	none
CC(NC(=O)COc1ccccc1)C(=O)N1CCN(c2ccccc2)CC1 (stereo unspecified)	none
CCCc1cc(=O)oc2cc(OCc3cc(OC)c(OC)c(OC)c3)c(Cl)cc12	none
CC(=O)Nc1ccc(Nc2cc(C(C)C)nc3c(-c4ccccc4)c(C)nn23)cc1	none
CC(CC(=O)O)CC(=O)Nc1cc([N+](=O)[O-])ccc1O (stereo unspecified)	none
COc1ccc(/C(CC2(O)C(=O)Nc3ccccc32)=N\O)cc1 (stereo unspecified)	aDG glyco act 6.6 | aDG conf inactive
O=C(NCc1ccc2c(c1)OCO2)OCc1ccccc1	none (no result: 697 NFkB inh, NR2E3 ag-1, Jurkat NFkB inh, NR2E3 ag-2)
O=C1C(Cl)=C(NCc2ccco2)C(=O)c2ccccc21	aDG glyco act 11 (no result: 697 NFkB inh, NR2E3 ag-1, Jurkat NFkB inh) | aDG conf 10
Cc1ccc(C2(C)NC(=O)N(CC(=O)Nc3nc(-c4ccccn4)cs3)C2=O)cc1 (stereo unspecified)	none
N/C(=N\OC(=O)c1ccccc1F)c1cccc([N+](=O)[O-])c1	none
Cc1cc(C)n(-c2nc(NCCC(C)C)c3c4c(sc3n2)COC(C)(C)C4)n1	aDG glyco act 4.8 (no result: 697 NFkB inh, NR2E3 ag-1, Jurkat NFkB inh) | aDG conf inactive
CCCCn1c(/N=C/c2ccc3c(c2)OCO3)nc2ccccc21	none
COc1ccc(CC(=O)N/N=C/c2cccnc2)cc1OC	aDG glyco act 6.5 | aDG conf inactive
N#Cc1ccc(-c2nc3c4ccccc4ccn3c2CC2CCCCC2)cc1	aDG glyco act 21.5 (no result: 697 NFkB inh, NR2E3 ag-1, Jurkat NFkB inh) | aDG conf 7.2
Cc1ccc(C(=O)NC(=S)N2CCCCCC2)cc1	none
O=C(CCN1N=C(c2ccccc2)CCC1=O)NC1CCCC1	aDG glyco act 3.0 | aDG conf inactive
COc1ccccc1CCC(=O)OCC(=O)c1c(N)n(CC(C)C)c(=O)n(C)c1=O	aDG glyco act 6.5 | aDG conf inactive
O=C(NCCc1ccccc1)c1ccc(-c2ccc(F)cc2)o1	aDG glyco act 5.1 | aDG conf inactive
Cc1cc(C)n(-c2nc(NCCCN(C)C)c3c4c(sc3n2)CCCC4)n1	aDG glyco act 2.7 | aDG conf 11

High-throughput results as filed in PubChem.
